Data from ChEMBL document CHEMBL4359857, “Design, synthesis and biological evaluation of chalcones as reversers of P-glycoprotein-mediated multidrug resistance” (Eur J Med Chem, 2019).
The source made the active and inactive calls. The rule behind the calls is not given here.

Experiments:
[1] = Cytotoxicity against human MCF7/Dox cells assessed as cell survival at 12.5 uM after 48 hrs by MTT assay relative to control; assay type: cell-based; settings: read-out: Survival
MCF7-DOX [2] = experiment: Cytotoxicity against human MCF7/Dox cells assessed as reduction in cell viability after 48 hrs by MTT assay; assay type: cell-based
[3] = Reversal of P-gp-mediated multidrug resistance in human MCF7/Dox cells assessed as potentiation of doxorubicin-induced cytotoxicity by measuring doxorubicin IC50 at 12.5 uM after 48 hrs by MTT assay (reference value: 51.19 +/- 0.95 microM)
MCF7-DOX [4] = experiment: Down regulation of p-gp protein expression in human MCF7/Dox cells at 12.5 uM in presence of doxorubicin by Western blotting analysis; assay type: functional, cell-based; settings: TDE = time-dependent effect
How it was run: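 MCF-7/DOX cells exposed to compound (12.5 µM), DOX (8 µM), or the combination for 24 h and 48 h. P-gp protein measured by western blot. MCF-7 parental cells used as reference.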

[5] = Cytotoxicity against MDCK2 cells expressing BCRP assessed as growth inhibition after 48 hrs by MTT assay; assay type: ADME, cell-based, Canis lupus familiaris; settings: dog, MDCK2 (MDCK-II) cells expressing BCRP
[6] = Cytotoxicity against human MCF7 cells assessed as growth inhibition after 48 hrs by MTT assay; assay type: cell-based
MCF7-DOX [7] = experiment: Antitumour activity against human MCF7/Dox cells xenografted in Balb/c mouse assessed as tumour growth inhibition at 5 to 15 mg/kg in presence of doxorubicin and measured after 30 days; assay type: functional, organism-based
[8] = Cytotoxicity against MDCK2 cells assessed as growth inhibition after 48 hrs by MTT assay; assay type: cell-based, Canis lupus familiaris; settings: dog, MDCK2 (MDCK-II) cells
[9] = target: ATP-dependent translocase ABCB1 (Homo sapiens, UniProt P08183); experiment: Reversal of P-gp mediated drug efflux in human MCF7/Dox cells assessed as increase in intracellular doxorubicin accumulation at 12.5 uM after 24 hrs by DAPI based fluorescence microscopic analysis; assay type: cell-based
How it was run: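 MCF-7/DOX cells exposed to DOX 8 µM with or without compound at 12.5 µM. Nuclei stained with DAPI. Intracellular DOX red fluorescence imaged by fluorescence microscopy.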

MCF7-DOX [10] = experiment: Antimigratory activity against human MCF7/Dox cells after 24 hrs by wound healing assay; assay type: functional, cell-based
How it was run: (§1)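 Wound-healing assay on confluent monolayers of MCF-7 or MCF-7/DOX cells. Cells treated 24 h, then wound width imaged and migration quantified against untreated control cells. Means ± SD, n = 3.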

[11] = Toxicity in Balb/c mouse xenografted with human MCF7/Dox cells assessed as body weight at 5 to 15 mg/kg administered for 30 days and measured for every 2 days; assay type: organism-based; settings: in vivo
[12] = Cytotoxicity against human MCF7/Dox cells assessed as growth inhibition after 48 hrs by MTT assay; assay type: cell-based
MCF7 [13] = experiment: Antimigratory activity against human MCF7 cells after 24 hrs by wound healing assay; assay type: functional, cell-based; how it was run: as §1
[14] = Cytotoxicity against human H69 cells assessed as growth inhibition after 48 hrs by MTT assay; assay type: cell-based; settings: H69 cells (NCI-H69)
MCF7-DOX [15] = experiment: Down regulation of p-gp mRNA expression in human MCF7/Dox cells at 12.5 uM in presence of doxorubicin after 48 hrs by RT-PCR analysis; assay type: functional, cell-based
How it was run: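 MCF-7/DOX cells exposed for 48 h to compound (12.5 µM), DOX (8 µM), or both. P-gp mRNA measured by RT-PCR versus control and DOX-alone groups.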

[16] = Toxicity in Balb/c mouse xenografted with human MCF7/Dox cells assessed as effect on body weight at 5 to 15 mg/kg in presence of doxorubicin and measured after 30 days; assay type: organism-based; settings: in vivo, 720 h
MCF7-DOX [17] = experiment: Antitumour activity against human MCF7/Dox cells xenografted in Balb/c mouse assessed as reduction in tumour weight at 5 to 15 mg/kg and measured after 30 days; assay type: functional, organism-based
MCF7-DOX [18] = experiment: Antitumour activity against human MCF7/Dox cells xenografted in Balb/c mouse assessed as reduction in tumour volume at 5 to 15 mg/kg and measured after 30 days; assay type: functional, organism-based
[19] = Cytotoxicity against human H69AR cells assessed as growth inhibition after 48 hrs by MTT assay; assay type: cell-based
[20] = target: T1, Broad substrate specificity ATP-binding cassette transporter ABCG2 (Homo sapiens, UniProt Q9UNQ0); experiment: Reversal of ABCG2 (unknown origin)-mediated multidrug resistance expressed in MDCK2 cells assessed as potentiation of mitoxantrone-induced cytotoxicity at 25 uM after 48 hrs by MTT assay; assay type: cell-based
T1 sequence (Q9UNQ0 whole entry): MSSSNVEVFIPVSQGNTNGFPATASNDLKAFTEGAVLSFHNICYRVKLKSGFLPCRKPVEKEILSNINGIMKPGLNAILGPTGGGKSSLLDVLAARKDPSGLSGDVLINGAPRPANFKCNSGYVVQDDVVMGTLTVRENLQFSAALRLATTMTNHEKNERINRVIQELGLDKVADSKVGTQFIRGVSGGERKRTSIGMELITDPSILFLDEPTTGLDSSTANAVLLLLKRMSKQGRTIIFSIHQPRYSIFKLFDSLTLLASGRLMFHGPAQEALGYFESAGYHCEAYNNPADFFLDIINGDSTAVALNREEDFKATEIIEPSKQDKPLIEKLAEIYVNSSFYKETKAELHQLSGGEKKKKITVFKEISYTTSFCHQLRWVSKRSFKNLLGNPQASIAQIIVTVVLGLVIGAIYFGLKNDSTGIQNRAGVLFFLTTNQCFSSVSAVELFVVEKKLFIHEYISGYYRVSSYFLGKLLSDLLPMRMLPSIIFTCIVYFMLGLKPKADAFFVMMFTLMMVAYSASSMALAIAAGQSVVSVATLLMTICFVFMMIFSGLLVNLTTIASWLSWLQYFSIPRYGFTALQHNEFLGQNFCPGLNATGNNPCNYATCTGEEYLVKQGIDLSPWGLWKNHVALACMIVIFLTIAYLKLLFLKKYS
How it was run: (§2)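 Transporter selectivity screen by MTT in H69AR (MRP1-overexpressing) with doxorubicin, and in MDCK II BCRP with mitoxantrone. Compound tested at 12.5 and 25 µM alongside the cytostatic. Reversal read as decreased viability versus cytostatic alone.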

[21] = target: Multidrug resistance-associated protein 1 (Homo sapiens, UniProt P33527); experiment: Reversal of MRP-1 (unknown origin)-mediated multidrug resistance expressed in human H69AR cells assessed as potentiation of doxorubicin-induced cytotoxicity at 25 uM after 48 hrs by MTT assay; assay type: cell-based; how it was run: as §2
MCF7-DOX [22] = experiment: Antimigratory activity against human MCF7/Dox cells after 36 hrs by crystal violet staining based transwell migration assay; assay type: functional, cell-based
How it was run: (§3)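 Transwell migration assay with MCF-7 or MCF-7/DOX cells treated 36 h. Migrated cells quantified against untreated control cells. Means ± SD, n = 3.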

MCF7 [23] = experiment: Antimigratory activity against human MCF7 cells after 36 hrs by crystal violet staining based transwell migration assay; assay type: functional, cell-based; how it was run: as §3
MCF7-DOX [24] = experiment: Antitumour activity against human MCF7/Dox cells xenografted in Balb/c mouse assessed as tumour growth inhibition at 2 mg/kg measured after 30 days; assay type: functional, organism-based

ATP-dependent translocase ABCB1, sequence (P08183 whole entry): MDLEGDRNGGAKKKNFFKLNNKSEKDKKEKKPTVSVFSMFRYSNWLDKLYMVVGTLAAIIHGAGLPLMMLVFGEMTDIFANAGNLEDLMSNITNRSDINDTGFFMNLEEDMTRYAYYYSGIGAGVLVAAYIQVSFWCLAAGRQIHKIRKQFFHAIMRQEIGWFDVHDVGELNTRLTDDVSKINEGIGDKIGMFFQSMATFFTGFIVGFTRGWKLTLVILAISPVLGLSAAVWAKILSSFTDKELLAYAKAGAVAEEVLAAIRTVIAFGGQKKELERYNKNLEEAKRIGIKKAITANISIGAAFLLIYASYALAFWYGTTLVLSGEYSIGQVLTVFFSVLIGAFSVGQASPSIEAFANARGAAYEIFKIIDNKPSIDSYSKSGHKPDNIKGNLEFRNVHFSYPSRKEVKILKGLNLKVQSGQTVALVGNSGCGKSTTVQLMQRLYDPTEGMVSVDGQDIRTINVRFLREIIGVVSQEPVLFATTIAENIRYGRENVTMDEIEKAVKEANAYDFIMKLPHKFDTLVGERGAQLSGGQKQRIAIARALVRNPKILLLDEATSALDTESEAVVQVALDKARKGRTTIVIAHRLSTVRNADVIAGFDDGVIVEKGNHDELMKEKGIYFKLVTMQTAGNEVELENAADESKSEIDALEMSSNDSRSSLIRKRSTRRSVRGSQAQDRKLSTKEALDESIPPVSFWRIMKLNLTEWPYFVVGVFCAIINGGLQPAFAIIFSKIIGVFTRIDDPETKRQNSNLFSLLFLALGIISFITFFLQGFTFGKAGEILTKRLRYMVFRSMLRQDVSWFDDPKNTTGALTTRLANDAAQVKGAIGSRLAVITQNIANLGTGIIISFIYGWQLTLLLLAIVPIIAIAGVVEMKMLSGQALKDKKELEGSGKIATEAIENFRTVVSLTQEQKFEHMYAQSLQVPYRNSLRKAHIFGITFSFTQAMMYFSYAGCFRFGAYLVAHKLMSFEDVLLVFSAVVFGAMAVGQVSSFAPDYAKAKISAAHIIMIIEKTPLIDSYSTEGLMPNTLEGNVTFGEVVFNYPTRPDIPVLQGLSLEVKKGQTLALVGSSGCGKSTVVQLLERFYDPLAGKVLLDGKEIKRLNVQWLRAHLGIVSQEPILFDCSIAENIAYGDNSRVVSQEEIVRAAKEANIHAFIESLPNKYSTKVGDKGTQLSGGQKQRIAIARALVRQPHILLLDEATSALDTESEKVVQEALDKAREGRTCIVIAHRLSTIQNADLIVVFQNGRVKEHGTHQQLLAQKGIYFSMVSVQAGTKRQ
Multidrug resistance-associated protein 1, sequence (P33527 whole entry): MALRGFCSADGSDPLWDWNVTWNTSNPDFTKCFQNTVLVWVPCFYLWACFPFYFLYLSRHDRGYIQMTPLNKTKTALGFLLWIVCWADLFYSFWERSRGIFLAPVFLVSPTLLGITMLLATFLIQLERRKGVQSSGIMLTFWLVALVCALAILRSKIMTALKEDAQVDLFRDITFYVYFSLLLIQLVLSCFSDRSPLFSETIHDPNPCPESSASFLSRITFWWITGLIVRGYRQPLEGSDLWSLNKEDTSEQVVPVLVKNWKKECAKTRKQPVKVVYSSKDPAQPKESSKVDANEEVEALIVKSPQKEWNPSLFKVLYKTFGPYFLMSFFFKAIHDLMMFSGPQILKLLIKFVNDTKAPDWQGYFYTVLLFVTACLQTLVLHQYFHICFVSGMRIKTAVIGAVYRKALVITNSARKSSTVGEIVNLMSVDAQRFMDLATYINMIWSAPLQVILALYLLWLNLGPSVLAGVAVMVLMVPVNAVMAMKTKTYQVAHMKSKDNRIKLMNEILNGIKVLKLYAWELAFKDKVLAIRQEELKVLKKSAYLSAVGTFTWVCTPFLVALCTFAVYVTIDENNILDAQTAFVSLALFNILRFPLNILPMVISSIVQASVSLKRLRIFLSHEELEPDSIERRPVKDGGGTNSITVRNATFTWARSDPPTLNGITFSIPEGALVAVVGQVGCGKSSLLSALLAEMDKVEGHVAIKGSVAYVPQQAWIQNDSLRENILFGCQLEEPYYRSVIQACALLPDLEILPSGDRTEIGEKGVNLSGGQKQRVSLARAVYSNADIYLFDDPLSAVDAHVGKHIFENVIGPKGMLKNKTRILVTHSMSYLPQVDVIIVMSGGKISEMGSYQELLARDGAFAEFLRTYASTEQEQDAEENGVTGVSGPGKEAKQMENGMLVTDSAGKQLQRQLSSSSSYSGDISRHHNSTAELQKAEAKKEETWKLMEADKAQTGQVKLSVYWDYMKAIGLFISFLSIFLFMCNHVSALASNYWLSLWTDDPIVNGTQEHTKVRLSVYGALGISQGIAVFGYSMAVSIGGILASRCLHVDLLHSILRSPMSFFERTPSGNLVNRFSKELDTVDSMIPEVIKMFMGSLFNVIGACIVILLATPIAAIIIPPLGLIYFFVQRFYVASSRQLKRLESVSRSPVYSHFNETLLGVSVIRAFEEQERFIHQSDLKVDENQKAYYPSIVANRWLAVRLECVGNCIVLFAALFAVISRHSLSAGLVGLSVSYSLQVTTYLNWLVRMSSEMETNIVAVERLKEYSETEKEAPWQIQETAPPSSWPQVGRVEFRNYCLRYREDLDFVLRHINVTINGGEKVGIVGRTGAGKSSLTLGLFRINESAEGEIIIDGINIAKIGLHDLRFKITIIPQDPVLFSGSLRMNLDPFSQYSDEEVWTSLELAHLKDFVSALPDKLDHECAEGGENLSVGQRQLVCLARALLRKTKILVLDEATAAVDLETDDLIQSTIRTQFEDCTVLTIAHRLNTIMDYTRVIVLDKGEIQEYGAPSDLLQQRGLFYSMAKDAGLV

Structure (SMILES) | viability at 48 h, 12.5 µM [1] | IC50 (MCF7-DOX [2]) | also measured
COc1cc(O)c(C(=O)/C=C/c2ccc(N3CCN(C(=O)OC(C)(C)C)CC3)cc2)c(OC)c1 | 90.6% | 47.3 µM | 
COc1cc(O)c(C(=O)/C=C/c2cccc(N3CCOCC3)c2)c(OC)c1 | > 99% | > 100 µM | 
COc1cc(OC)c(C(=O)/C=C/c2cccc(N3CCN(C)CC3)c2)c(O)c1CC=C(C)C | > 99% | > 100 µM | IC50 [3]: 23.59 µM
COc1cccc(/C=C/C(=O)c2c(OC)cc(OC)c(CC=C(C)C)c2O)c1 | > 99% | 49.2 µM | 
COc1cc(OC)c(C(=O)/C=C/c2cccc(N3CCNCC3)c2)c(O)c1C | 95.8% | 98.7 µM | IC50 [3]: 4 µM
COc1cc(OC)c(C(=O)/C=C/c2cccc(Cl)c2)c(O)c1CC=C(C)C | > 99% | 59.5 µM | 
COc1cc(O)c(C(=O)/C=C/c2cccc(N3CCNCC3)c2)c(OC)c1 | > 99% | 99.2 µM | 
COc1cc(OC)c(C(=O)/C=C/c2ccc(F)cc2)c(O)c1CC=C(C)C | 94.3% | 53.7 µM | IC50 [3]: 17.96 µM
COc1cc(OC)c(C(=O)/C=C/c2ccc(N3CCN(C(=O)OC(C)(C)C)CC3)cc2)c(O)c1CC=C(C)C | > 99% | > 100 µM | 
COc1cc(OC)c(C(=O)/C=C/c2cccc(C(F)(F)F)c2)c(O)c1CC=C(C)C | 91.6% | 66.6 µM | 
CCCc1c(OC)cc(OC)c(C(=O)/C=C/c2cccc(N3CCNCC3)c2)c1O | > 99% | > 100 µM | 
COc1cc(O)c(C(=O)/C=C/c2cccc(N3CCN(C)CC3)c2)c(OC)c1 | > 99% | 62.2 µM | 
COc1c(C)c(O)c(C)c(O)c1C(=O)/C=C/c1ccccc1 | 86% | 46.8 µM | 
COc1cc(OC)c(C(=O)/C=C/c2cccc(F)c2)c(O)c1CC=C(C)C | 92.7% | 45.4 µM | 
COc1cc(OC)c(C(=O)/C=C/c2cccc(N3CCN(C(=O)OC(C)(C)C)CC3)c2)c(O)c1CC=C(C)C | 93% | 42.6 µM | 
COc1cc(OC)c(C(=O)/C=C/c2ccc(N(C)C)cc2)c(O)c1CC=C(C)C | > 99% | > 100 µM | 
COc1cc(OC)c(C(=O)/C=C/c2cccc([N+](=O)[O-])c2)c(O)c1CC=C(C)C | > 99% | 57 µM | IC50 [3]: 8.83 µM

Structure (SMILES) | viability at 48 h, 12.5 µM [1] | IC50 (MCF7-DOX [2]) | also measured
COc1cc(OC)c(C(=O)/C=C/c2ccc(C(F)(F)F)cc2)c(O)c1CC=C(C)C | > 99% | 73.7 µM | IC50 [3]: 23.59 µM
CCCCc1c(OC)cc(OC)c(C(=O)/C=C/c2cccc(N3CCNCC3)c2)c1O | 91.6% | > 100 µM | 
COc1cc(OC)c(C(=O)/C=C/c2ccccc2)c(O)c1CC=C(C)C | 90.6% | 65.4 µM | IC50 [3]: 20.64 µM
COc1cc(OC)c(C(=O)/C=C/c2ccc(Cl)cc2)c(O)c1CC=C(C)C | 90.1% | 43.4 µM | 
COc1cc(OC)c(C(=O)/C=C/c2cccc(N3CCNCC3)c2)c(O)c1CC=C(C)C | > 99% | 99.9 µM | inhibition (MCF7-DOX [4]): Tde; GI50 at 48 h [5]: > 100 µM; GI50 at 48 h [6]: > 100 µM; TGI (MCF7-DOX [7]): Active; GI50 at 48 h [8]: > 100 µM; inhibition (INH) [9]: Active; inhibition (MCF7-DOX [10]): Active; Activity [11]: Non-Toxic; GI50 at 48 h [12]: > 100 µM; inhibition (MCF7 [13]): Active; GI50 at 48 h [14]: > 100 µM; inhibition (MCF7-DOX [15]): Active; Activity [16]: Non-Toxic; inhibition (MCF7-DOX [17]): inactive; inhibition (MCF7-DOX [18]): inactive; GI50 at 48 h [19]: 91.7 µM; inhibition (INH) [20]: Not Active; inhibition (INH) [21]: Not Active; inhibition (MCF7-DOX [22]): Active; inhibition (MCF7 [23]): Active
COc1cccc2c1C(=O)c1c(O)c3c(c(O)c1C2=O)C[C@@](O)(C(=O)CO)C[C@@H]3O[C@H]1C[C@H](N)[C@H](O)[C@H](C)O1 |  |  | inhibition (MCF7-DOX [24]): inactive
COc1ccc(C(=O)/C=C/c2cccc(N3CCNCC3)c2)c(OC)c1 | 96.4% | 95 µM | 
COc1cc(O)c(C(=O)/C=C/c2ccc(N3CCNCC3)cc2)c(OC)c1 | 94.2% | 67.5 µM | IC50 [3]: 16.62 µM
COc1cc(OC)c(C(=O)/C=C/c2ccc(N3CCNCC3)cc2)c(O)c1CC=C(C)C | 98.3% | 57.8 µM | IC50 [3]: 14.84 µM
COc1ccc(/C=C/C(=O)c2c(OC)cc(OC)c(CC=C(C)C)c2O)cc1 | > 99% | 46.9 µM | 
COc1cc(O)c(C(=O)/C=C/c2cccc(N3CCN(C(=O)c4ccc(OC)c(OC)c4)CC3)c2)c(OC)c1 | > 99% | > 100 µM | 
COc1cc(OC)c(C(=O)/C=C/c2cccc(N3CCOCC3)c2)c(O)c1CC=C(C)C | > 99% | > 100 µM | 
COc1cc(OC)c(C(=O)/C=C/c2ccc(OC)c(OC)c2OC)c(O)c1CC=C(C)C | 91.9% | 62.6 µM | 
COc1cc(O)c(C(=O)/C=C/c2cccc(N3CCN(C(=O)OC(C)(C)C)CC3)c2)c(OC)c1 | 85.4% | 56.7 µM | IC50 [3]: 39.95 µM
CCCCCc1c(OC)cc(OC)c(C(=O)/C=C/c2cccc(N3CCNCC3)c2)c1O | 93.6% | > 100 µM | 
CCc1c(OC)cc(OC)c(C(=O)/C=C/c2cccc(N3CCNCC3)c2)c1O | 89.5% | > 100 µM | 
COc1cc(OC)c(C(=O)/C=C/c2cc(OC)c(OC)c(OC)c2)c(O)c1CC=C(C)C | 90.8% | 74.9 µM | IC50 [3]: 26.56 µM
